# Compound activity: PubChem, Broad Institute
# Shown is part of a subset that was picked to be rich in hits.
# T cruzi HTS = inhibitors of intracellular Trypanosoma cruzi, primary screen, cell-based, plate reader, single point, set 2; intracellular Trypanosoma cruzi in host cells; activity score (inhibition), % at 5.01 µM; 22,000 tested, 4.9% active; AID 651903, 2012; in the data active = activity score above about 55%;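 note: parasites and compound incubated about four days before reading; 0% = median of neutral control wells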
# A1 apoptosis 2 = A1 inhibitors via caspase activation, primary screen, cell-based, luminescence, HTS, two replicates | MEF A1-2A-BIM cells, caspase-Glo luminescence, 3 h; percent of clofoctol response, DMSO zero | caspase activation, % (concentration not given with the values) | 24,000 tested, under 10 active | AID 2465, 2010; in the data active = caspase activation above about 5.9%
#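 Material: A1-2A-BIM-expressing MEF cells. Buffer or medium: RPMI-1640 plus 10% FBS. Incubation: cells settled overnight, compound exposure 3 h at 37 °C, 5% CO2. Signal: Caspase-Glo 3/7 luminescence, 1 h at room temperature.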
# INS-1E rescue = protection of INS-1E cells from cytokine death, primary screen, ATP luminescence, single point | INS-1E cytokine-induced death, 48 h; normalised: neutral wells 0, positive control 100 | protection from cytokine-induced ATP loss, % at 10 µM | 20,000 tested, 0.1% active | AID 488910, 2010;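 active = mean replicate protection from cytokine-induced ATP loss at least 50% and at least 75% of replicates each reaching 50%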
#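 assay system = INS-1E rat insulinoma cells | amount = 8000 cells per well | medium = phenol-red-free RPMI with 5% fetal bovine serum | doses = one compound concentration, pin transfer | timing = 48 h cytokine plus compound treatment, 10 min reagent incubation | also added = IL-1β, TNF-α and IFN-γ cytokine mix | signal = CellTiter-Glo luminescence measuring cellular ATP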
# An asterisk follows results filed as active; ? = inconclusive; · = not tested or not shown.
SMILES,T cruzi HTS,A1 apoptosis 2,INS-1E rescue
C[C@H]1CN([C@@H](C)CO)C(=O)Cc2cc(NC(=O)Nc3ccc(F)cc3)ccc2O[C@H]1CN(C)CC1CCCCC1,-5.2,·,-3.0
C[C@@H]1CN([C@@H](C)CO)C(=O)c2cc(N(C)C)ccc2O[C@@H]1CN(C)Cc1ccc(Cl)c(Cl)c1,64.2*,·,-10.9
Cc1ccc(S(=O)(=O)Nc2cccc3c2O[C@H](CN(C)Cc2ccc(Oc4ccccc4)cc2)[C@@H](C)CN([C@@H](C)CO)C3=O)cc1,23.6,·,0.4
Cc1noc(C)c1S(=O)(=O)Nc1ccc2c(c1)CC(=O)N([C@H](C)CO)C[C@@H](C)[C@H](CN(C)Cc1ccc(-c3ccccc3)cc1)O2,57.9*,-1.5,-30.6
C[C@@H]1CN([C@@H](C)CO)C(=O)c2cccc(NC(=O)Nc3ccccc3)c2O[C@H]1CN(C)Cc1ccc(C(=O)Nc2ccccc2N)cc1,49.0,0.3,8.3
C[C@@H]1CCCCO[C@H](CN(C)S(C)(=O)=O)[C@@H](C)CN([C@@H](C)CO)C(=O)c2cc(NC(=O)Nc3ccc(F)cc3)ccc2O1,·,0.6,·
C[C@H](CO)N1C[C@H](C)[C@H](CN(C)CC2CC2)Oc2c(NC(=O)Nc3ccc(C(F)(F)F)cc3)cccc2C1=O,82.3*,1.2,-9.2
C[C@H](CO)N1C[C@H](C)[C@H](CN(C)Cc2ccc(-c3ccccc3)cc2)Oc2ccc(NC(=O)Cc3ccccc3)cc2CC1=O,47.2,·,-18.5
COc1ccc(S(=O)(=O)Nc2ccc3c(c2)CC(=O)N([C@@H](C)CO)C[C@@H](C)[C@H](CN(C)Cc2ccccc2)O3)cc1,·,-0.5,·
Cc1noc(C)c1S(=O)(=O)Nc1ccc2c(c1)C(=O)N([C@H](C)CO)C[C@H](C)[C@H](CN(C)Cc1ccc(Cl)c(Cl)c1)O2,?,0.0,-14.6
COc1ccc(NC(=O)O[C@H]2[C@H](OC(=O)Nc3ccccc3-c3ccccc3)[C@H](OC(=O)Nc3ccccc3-c3ccccc3)[C@@H](OC)O[C@@H]2CO)cc1,·,-2.0,·
Cc1ccc(S(=O)(=O)Nc2ccc3c(c2)CC(=O)N([C@H](C)CO)C[C@@H](C)[C@H](CN(C)Cc2ccc(Cl)c(Cl)c2)O3)cc1,64.8*,·,1.5
COc1ccc(S(=O)(=O)Nc2ccc3c(c2)CC(=O)N([C@H](C)CO)C[C@H](C)[C@H](CN(C)S(=O)(=O)c2ccc(C)cc2)O3)cc1,21.1,-1.0,-2.5
C[C@@H]1CN([C@H](C)CO)C(=O)c2cc(NS(C)(=O)=O)ccc2O[C@@H]1CN(C)S(=O)(=O)c1cccs1,-11.0,0.4,2.6
C[C@@H]1CN([C@H](C)CO)C(=O)Cc2cc(NC(=O)Nc3ccc(C(F)(F)F)cc3)ccc2O[C@H]1CN(C)CC1CC1,7.8,-0.3,-11.1
C[C@@H]1CN([C@H](C)CO)C(=O)Cc2cc(NC(=O)Nc3ccc(C(F)(F)F)cc3)ccc2O[C@@H]1CN(C)CC1CCCCC1,61.5*,·,-72.9
CC(C)=CCC[C@H](C)C/C=N/NC(=O)CCCCC(=O)NO,9.9,-0.3,12.8
COc1ccc(S(=O)(=O)Nc2ccc3c(c2)C(=O)N([C@H](C)CO)C[C@H](C)[C@H](CN(C)Cc2ccc(Cl)c(Cl)c2)OCCCC[C@@H](C)O3)cc1,57.5*,·,-7.7
C[C@@H]1CN([C@H](C)CO)C(=O)c2cccc(NC(=O)c3nc4ccccc4s3)c2O[C@@H]1CN(C)CC1CCCCC1,13.3,·,-47.5
Cc1ccc(S(=O)(=O)Nc2ccc3c(c2)CC(=O)N([C@@H](C)CO)C[C@H](C)[C@H](CN(C)Cc2ccc(Cl)c(Cl)c2)O3)cc1,18.7,·,0.1
Cc1ccc(S(=O)(=O)Nc2ccc3c(c2)C(=O)N([C@H](C)CO)C[C@H](C)[C@@H](CN(C)Cc2ccc(C(F)(F)F)cc2)O3)cc1,67.5*,-2.1,2.8
COc1ccc(S(=O)(=O)N(C)C[C@H]2OCCCC[C@@H](C)Oc3ccc(NC(=O)CCCN(C)C)cc3C(=O)N([C@H](C)CO)C[C@@H]2C)cc1,·,0.2,·
COc1ccc(NC(=O)N(C)C[C@@H]2OCCCC[C@H](C)Oc3ccc(NC(=O)Nc4ccc(C(F)(F)F)cc4)cc3C(=O)N([C@@H](C)CO)C[C@H]2C)cc1,·,0.8,·
C[C@H]1CN([C@@H](C)CO)C(=O)Cc2cc(NC(=O)CCC(F)(F)F)ccc2O[C@@H]1CN(C)Cc1ccc(-c2ccccc2)cc1,60.0*,·,-52.8
C[C@H](CO)N1C[C@H](C)[C@H](CN(C)Cc2ccc(C(=O)Nc3ccccc3N)cc2)Oc2c(NC(=O)C3CC3)cccc2C1=O,36.9,·,-9.3
SMILES,T cruzi HTS,A1 apoptosis 2,INS-1E rescue
COc1ccc(S(=O)(=O)Nc2cccc3c2O[C@H](CN(C)Cc2ccc(C(=O)O)cc2)[C@H](C)CN([C@@H](C)CO)C3=O)cc1,-3.9,0.1,12.0
C[C@H](CO)N1C[C@H](C)[C@@H](CN(C)Cc2ccc3c(c2)OCO3)Oc2ccc(NS(C)(=O)=O)cc2CC1=O,·,1.3,·
COc1ccc(NC(=O)Nc2ccc3c(c2)CC(=O)N([C@H](C)CO)C[C@H](C)[C@H](CN(C)S(=O)(=O)c2ccc(F)cc2)O3)cc1,-1.4,0.1,7.4
C[C@H](CO)N1C[C@H](C)[C@H](CN(C)Cc2ccc3c(c2)OCO3)Oc2ccc(NC(=O)Nc3ccc(C(F)(F)F)cc3)cc2CC1=O,74.3*,0.4,-34.7
C[C@H]1CN([C@@H](C)CO)C(=O)c2cccc(NC(=O)Nc3ccccc3)c2O[C@@H]1CN(C)Cc1ccc(Oc2ccccc2)cc1,33.8,-0.3,-26.6
Cc1ccc(S(=O)(=O)N(C)C[C@H]2Oc3ccc(NC(=O)Nc4ccccc4)cc3CC(=O)N([C@H](C)CO)C[C@@H]2C)cc1,·,1.2,·
C[C@H]1CN([C@@H](C)CO)C(=O)c2cc(NC(=O)c3ccncc3)ccc2O[C@H]1CN(C)C(=O)Nc1cccc2ccccc12,-1.4,0.4,·
O=C(C1=C[C@H](c2ccc3c(c2)Cc2ccccc2-3)C[C@H](OCc2ccc(CO)cc2)O1)N1CCCCC1,·,1.5,·
C[C@H](CO)N1C[C@H](C)[C@@H](CN(C)Cc2ccc(C(=O)Nc3ccccc3N)cc2)Oc2ccc(NC(=O)Nc3ccc(F)cc3)cc2C1=O,26.3,·,-8.4
C[C@@H]1CN([C@H](C)CO)C(=O)Cc2cc(NS(=O)(=O)c3ccc(Cl)cc3)ccc2O[C@H]1CN(C)Cc1ccc(C(F)(F)F)cc1,63.6*,-0.1,-12.1
C[C@H](CO)N1C[C@H](C)[C@H](CN(C)C)Oc2ncc(C#Cc3ccccc3)cc2C1=O,78.5*,0.0,·
C[C@H](CO)N1C[C@H](C)[C@H](CN(C)Cc2ccc(C(=O)Nc3ccccc3N)cc2)Oc2ccc(NS(=O)(=O)c3ccc(F)cc3)cc2C1=O,62.9*,-0.2,18.2
C[C@H](CO)N1C[C@H](C)[C@@H](CN(C)Cc2ccc(Oc3ccccc3)cc2)Oc2ccc(N(C)C)cc2C1=O,71.3*,-1.5,-10.0
C[C@@H]1CN([C@H](C)CO)C(=O)Cc2cc(NC(=O)CCN3CCOCC3)ccc2O[C@@H]1CN(C)C(=O)Nc1ccccc1,-21.4,-1.0,8.6
